RORA act: activates the human nuclear receptor RORA; P35398; CHO-K1 Gal4-RORA LBD luciferase reporter, luminescence; percent increase over mock-subtracted basal signal; activation, % at 10 µM; actives 1.5% (n = 65,000);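 active = activation above the mean of all tested compounds plus 3 SD, cut at about 49% in these data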
JNK3 blocker: JNK3 (human) kinase inhibition. actives 0.61% (n = 60,000). purified JNK3 kinase activity, HTS. P53779. AID 746. inhibition, % at 8 µM; in the data active = inhibition above about 17%
Target sequence (P53779 whole entry, looked up): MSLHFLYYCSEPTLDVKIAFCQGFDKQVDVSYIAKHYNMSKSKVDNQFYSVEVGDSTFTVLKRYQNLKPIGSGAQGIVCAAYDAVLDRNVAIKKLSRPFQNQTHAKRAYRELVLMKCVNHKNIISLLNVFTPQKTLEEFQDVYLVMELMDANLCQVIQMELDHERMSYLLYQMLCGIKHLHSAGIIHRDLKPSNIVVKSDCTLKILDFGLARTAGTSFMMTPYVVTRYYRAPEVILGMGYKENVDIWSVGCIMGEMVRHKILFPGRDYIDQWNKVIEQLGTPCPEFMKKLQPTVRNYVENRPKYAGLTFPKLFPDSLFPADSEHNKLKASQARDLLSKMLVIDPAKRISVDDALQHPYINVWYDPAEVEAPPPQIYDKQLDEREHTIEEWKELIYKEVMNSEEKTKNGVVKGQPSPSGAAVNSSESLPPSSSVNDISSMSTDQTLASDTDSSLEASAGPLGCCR
HEK293 NFkB inh: lowers PMA/ionomycin-induced NF-kB signal in HEK293 cells. inhibition, % at 3 µM. AID 465. actives 0.21% (n = 62,000). HEK-293 NF-kB luciferase reporter, luminescence;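 active = inhibition above the mean of all tested compounds plus 3 SD, cut at about 40% in these data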
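Signal: luciferase luminescence; Material: HEK-293 cells with stable firefly luciferase reporter driven by four HIV NF-kB elements; Probe or stimulus: PMA with ionomycin; Replication: tested once; Times: 1 h compound pretreatment, then 16 h stimulation at 37 °C, 5% CO2; Benchmarks: DMSO and 10 µM reference inhibitor; Evaluation: per-plate % inhibition versus controls.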
D1 allo mod: D1 dopamine receptor (human) allosteric modulation. P21728. HEK293 D1, CRE-luciferase, dopamine EC30 potentiation; actives deviate in either direction. B-score at 10 µM. actives 5.9% (n = 58,000). AID 641;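 active = luminescence count or its row- and column-corrected plate score outside the 99.7% band of the plate's sample wells, on either side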
SF-1 act: activates the human nuclear receptor SF-1. CHO-K1 Gal4-SF-1 LBD luciferase reporter; % increase over DMSO SF-1-specific signal. actives 1.9% (n = 65,000). AID 522. activation, % at 10 µM;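 active = activation above the mean activation of all tested compounds plus 3 SD, cut at about 50% in these data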
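Assay system – CHO-K1 cells with Gal4–hSF-1 LBD chimera plus Gal4-driven luciferase · Quantity – 4,000 cells per well · Times – compound added 1 h post-seeding, 20 h exposure at 37 °C, 5% CO2 · Measured by – luciferase light emission · Benchmarks – DMSO and mock-transfected background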
Each line names hits and unclear results; the compound was inactive in the other large screens. This is a sample that favours compounds with a hit; in the whole collection about 7.9% have one here.

c1coc(CNc2nc3nonc3nc2NCc2ccco2)c1	none
COc1ccccc1N1CCN(CC(=O)Nc2cc(C)nn2-c2nc(C)cc(C)n2)CC1	D1 allo mod 4.8 (no result: JNK3 blocker)
O=C(O)CCSc1nc2ccccc2s1	D1 allo mod -6.48
Cc1cccc(N2CCN(C(=O)c3ccc(CS(=O)(=O)c4ccccc4C)o3)CC2C)c1 (stereo not given)	HEK293 NFkB inh 41.9
Cc1cccc(-n2nnc(C(=O)Nc3ccc(F)cc3)c2N)c1	RORA act 82, SF-1 act 100
Nc1nc(CN2CCN(c3ccccc3F)CC2)nc(Nc2ccccc2)n1	none
Cc1ccc(-c2cc(C(=O)NCc3cccs3)no2)cc1	RORA act 58.6, SF-1 act 60.3
CC1S/C(=C(\C#N)C(=O)NCc2ccco2)N(c2ccc(F)cc2)C1=O (stereo not given)	none
CCN(CC)S(=O)(=O)c1ccc(S(=O)(=O)Nc2cc3c(cc2C(C)=O)OCO3)cc1	none
Cc1cc(NC(=O)CSc2nnnn2Cc2ccccc2)no1	none (no result: D1 allo mod)
COc1cc(-c2cc(C(=O)N3CCN(c4ccccn4)CC3)c3ccccc3n2)cc(OC)c1OC	D1 allo mod -3.97
Cc1csc2ncc(C(=O)NCc3ccccn3)c(=O)n12	none (no result: D1 allo mod)
c1coc(CNc2nc(N3CCCCC3)nc3ccccc23)c1	D1 allo mod -3.7
Cn1nc(-c2ccc(OCC(=O)NCC3CCCO3)cc2)c2ccccc2c1=O (stereo not given)	none
CC1=CCC(COC(=O)Nc2ccccc2)CC1 (stereo not given)	RORA act 89.9
Cc1cc(-n2c(SCCC#N)nnc2-c2cccnc2)ccc1Cl	none (no result: JNK3 blocker)
CC(SC1CCCC1)C(=O)NC(C)(C#N)C(C)C (stereo not given)	D1 allo mod -2.12
Cc1nc2c(c(=O)n1CC1CCCO1)c1nc3ccccc3nc1n2CCC(C)C (stereo not given)	none (no result: HEK293 NFkB inh, D1 allo mod)
N#Cc1c(N2CCCC2)nc(N)c2c(N)nc(N3CCCC3)cc12	SF-1 act 50
CCOC(=O)Nc1ccc2c(c1)Nc1ccccc1S2	RORA act 52.9
O=c1c2c3c(sc2nc2n1CCCCC2)CCCCC3	RORA act 55
Cc1cc2oc3c(c(=O)c2cc1C)C(c1ccc(C(C)C)cc1)N(CCCN1CCOCC1)C3=O (stereo not given)	none (no result: D1 allo mod)
Cc1cc(C(=O)c2cccs2)c(N)s1	none
O=C(Nc1cccc(Cl)c1)c1ccc2c(=O)n3c(nc2c1)CCCCC3	SF-1 act 59
CCCCS(=O)(=O)NC1=NCN(CCOC(=O)c2ccccc2)CN1	none
CCOc1cccc(NC(=O)C2CCCN(S(=O)(=O)c3ccc(-n4cnnn4)cc3)C2)c1 (stereo not given)	JNK3 blocker 21
O=C(Nc1ccc(F)c(Cl)c1)c1ccc2c(=O)n3c(nc2c1)CCCCC3	SF-1 act 74
O=C(NCCc1ccccc1)c1cc(-c2ccco2)on1	RORA act 68.8, SF-1 act 86.1
O=C(CC(Nc1ccccc1)C(=O)O)c1ccccc1 (stereo not given)	RORA act 58.6 (no result: JNK3 blocker, D1 allo mod)
CCOC(=O)CCCOC(=O)c1ccc(S(=O)(=O)N(C)C)cc1	none (no result: JNK3 blocker)
O=C(Nc1ccccc1)OCc1ccccn1	RORA act 60.5
Cc1ccc(N2CCN(C(=O)c3ccccc3F)CC2)c(C)c1	none
CC(C)CCOc1ccc(Cl)cc1CN1CCOCC1	none (no result: HEK293 NFkB inh, D1 allo mod)
COc1ccccc1-c1cc(C(=O)NCc2cccs2)no1	none
O=C(/C=C\Nc1ccccn1)c1ccc(Cl)cc1	D1 allo mod -5.98
N#Cc1ccccc1NC(=O)CSc1nccn1CCc1ccccc1	none
O=C(OCC1COc2ccccc2O1)c1c(F)cccc1F (stereo not given)	none (no result: JNK3 blocker)
O=C(NCc1cccs1)c1ccccc1C(=O)NCc1cccs1	none
Cc1csc(NC(=O)CSc2nnc(-c3ccoc3C)o2)n1	RORA act 61
CC(C)(C)NC(=O)NC(=O)COc1ccccc1C#N	SF-1 act 60
C/C(N)=C(/C#N)C(=O)CSc1nnnn1-c1ccc(C)cc1C	none
CC(O)Cc1nsc(NC(=O)c2cccs2)n1 (stereo not given)	none
Cc1occc1-c1nc(-c2ccncc2)no1	none
O=C(CNS(=O)(=O)c1cccs1)N1CCN(c2ccccn2)CC1	none
Cc1ccc(-c2nc(-c3ccccc3)no2)c(Cl)c1	D1 allo mod -8.69
COc1ccc(-n2ncc3c(NCC(C)C)ncnc32)cc1	D1 allo mod -4.2
CCN1CCCC1CNC(=O)CSc1cc(=O)n(CC)c2ccccc12 (stereo not given)	none
CC(=Nc1cccc(O)c1)c1sc2ccccc2c1O	D1 allo mod -4.3, SF-1 act 94 (no result: HEK293 NFkB inh)
Cc1cc(C)nc(N2CCC(C(=O)NC3CCCc4ccccc43)CC2)n1 (stereo not given)	none
Cc1nn(CC(=O)NCc2cccnc2)c(=O)c2ccccc12	none

Screening results (PubChem BioAssay)
